Results from ChEMBL document CHEMBL5154715, “Phenolic Lipids Derived from Cashew Nut Shell Liquid to Treat Metabolic Diseases” (J Med Chem, 2022).
Active and inactive are the calls of the source. The calls are words filed in the database; no cut-off is given here.

Experiments:
[1] = molecular target: T1, Peroxisome proliferator-activated receptor gamma (Homo sapiens) (UniProt P37231); assay: Agonist activity at human PPARgamma expressed in HEK293 cells assessed as maximal activity by luciferase/beta-galactosidase reporter gene assay relative to rosiglitazone; assay type: cell-based
T1 sequence (whole entry): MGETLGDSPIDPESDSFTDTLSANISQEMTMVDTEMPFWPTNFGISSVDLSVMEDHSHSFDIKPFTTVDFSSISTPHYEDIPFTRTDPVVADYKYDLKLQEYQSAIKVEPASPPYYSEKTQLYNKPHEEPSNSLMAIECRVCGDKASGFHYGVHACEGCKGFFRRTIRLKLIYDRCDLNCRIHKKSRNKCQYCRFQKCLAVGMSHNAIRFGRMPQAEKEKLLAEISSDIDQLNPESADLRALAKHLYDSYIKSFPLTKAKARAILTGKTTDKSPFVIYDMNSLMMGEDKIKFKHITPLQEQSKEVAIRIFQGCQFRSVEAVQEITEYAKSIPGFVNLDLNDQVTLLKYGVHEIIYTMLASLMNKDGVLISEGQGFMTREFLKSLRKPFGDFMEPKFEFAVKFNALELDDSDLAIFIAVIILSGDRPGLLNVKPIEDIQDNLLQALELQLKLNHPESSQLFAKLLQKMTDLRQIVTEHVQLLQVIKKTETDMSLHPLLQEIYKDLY
Method in brief: (§1)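 HEK293 cells in charcoal-stripped FBS, calcium phosphate co-transfected with GAL4-hPPAR LBD fusion, UAS-luciferase and β-galactosidase. Ligand added 6–8 h post transfection, full dose–response, harvested 14–16 h later. Luciferase normalized to β-galactosidase.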

[2] = molecular target: T2, Peroxisome proliferator-activated receptor alpha (Homo sapiens) (UniProt Q07869); assay: Stabilization of human PPARalpha LBD assessed as change in melting temperature at 25 uM by thermal shift assay
T2 sequence (whole entry): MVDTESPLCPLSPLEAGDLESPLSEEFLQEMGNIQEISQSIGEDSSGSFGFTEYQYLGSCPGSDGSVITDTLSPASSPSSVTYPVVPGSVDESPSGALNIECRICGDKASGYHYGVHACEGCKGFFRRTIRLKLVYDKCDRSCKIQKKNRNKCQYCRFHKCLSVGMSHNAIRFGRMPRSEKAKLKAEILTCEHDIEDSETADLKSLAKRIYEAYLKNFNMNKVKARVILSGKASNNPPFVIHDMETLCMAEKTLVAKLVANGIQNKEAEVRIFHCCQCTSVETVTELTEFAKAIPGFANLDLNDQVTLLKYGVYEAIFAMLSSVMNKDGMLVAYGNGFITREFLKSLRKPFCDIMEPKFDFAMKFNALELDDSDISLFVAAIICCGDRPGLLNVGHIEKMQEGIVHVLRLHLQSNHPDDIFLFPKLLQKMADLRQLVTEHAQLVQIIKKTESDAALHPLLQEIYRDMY
Method in brief: (§2)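 Purified hPPAR LBD at 1 mg/mL (∼25 μM) with ligand (α-LBD at 25 μM; γ- and δ-LBD at 50 μM). Static light scattering at 473 nm from 25 to 70 °C in 0.5 °C steps, 1 °C/min. Tm from four-parameter fit; ΔTm relative to DMSO; mean ± SEM, N = 3.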

[3] = molecular target: T2, Peroxisome proliferator-activated receptor alpha (Homo sapiens); assay: Agonist activity at human PPARalpha expressed in HEK293 cells assessed as maximal activity by luciferase/beta-galactosidase reporter gene assay relative to GW7647; assay type: cell-based; method in brief: as §1
[4] = molecular target: T3, Peroxisome proliferator-activated receptor alpha (Homo sapiens, UniProt Q07869); assay: Agonist activity at human PPARalpha expressed in HEK293 cells by luciferase/beta-galactosidase reporter gene assay; assay type: cell-based; method in brief: as §1
T3 sequence (Q07869 whole entry): T2 sequence (whole entry)

[5] = molecular target: T4, Peroxisome proliferator-activated receptor gamma (Homo sapiens, UniProt P37231); assay: Agonist activity at human PPARgamma expressed in HEK293 cells by luciferase/beta-galactosidase reporter gene assay; assay type: cell-based; method in brief: as §1
T4 sequence (P37231 whole entry): T1 sequence (whole entry)

[6] = molecular target: T2, Peroxisome proliferator-activated receptor alpha (Homo sapiens); assay: Agonist activity at human PPARalpha transfected in HEK293 cells assessed as relative luciferase unit at 50 uM measured after 16 hrs by luciferase reporter gene assay; assay type: cell-based; details: filed as agonist
Method in brief: (§3)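 GAL4-hPPAR (α or γ) plus UAS-luciferase and β-galactosidase transiently co-transfected into HEK293 cells, then treated with 50 μM compound for 16 h. RLU = luciferase/β-galactosidase × time, vehicle (DMSO) set to 1. Mean ± SD, N = 3; one-way ANOVA with Holm–Šidák vs vehicle.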

[7] = molecular target: T1, Peroxisome proliferator-activated receptor gamma (Homo sapiens); assay: Agonist activity at human PPARgamma transfected in HEK293 cells assessed as relative luciferase unit at 50 uM measured after 16 hrs by luciferase reporter gene assay; assay type: cell-based; details: filed as agonist; method in brief: as §3
[8] = molecular target: T5, Peroxisome proliferator-activated receptor gamma (Mus musculus) (UniProt P37238); assay: Agonist activity at human PPARgamma in mouse 3T3-L1 cells assessed as induction of adipogenic differentiation at 25 uM measured after 11 days by Oil Red O staining analysis; assay type: cell-based; details: filed as agonist, time 11.0 day
T5 sequence (whole entry): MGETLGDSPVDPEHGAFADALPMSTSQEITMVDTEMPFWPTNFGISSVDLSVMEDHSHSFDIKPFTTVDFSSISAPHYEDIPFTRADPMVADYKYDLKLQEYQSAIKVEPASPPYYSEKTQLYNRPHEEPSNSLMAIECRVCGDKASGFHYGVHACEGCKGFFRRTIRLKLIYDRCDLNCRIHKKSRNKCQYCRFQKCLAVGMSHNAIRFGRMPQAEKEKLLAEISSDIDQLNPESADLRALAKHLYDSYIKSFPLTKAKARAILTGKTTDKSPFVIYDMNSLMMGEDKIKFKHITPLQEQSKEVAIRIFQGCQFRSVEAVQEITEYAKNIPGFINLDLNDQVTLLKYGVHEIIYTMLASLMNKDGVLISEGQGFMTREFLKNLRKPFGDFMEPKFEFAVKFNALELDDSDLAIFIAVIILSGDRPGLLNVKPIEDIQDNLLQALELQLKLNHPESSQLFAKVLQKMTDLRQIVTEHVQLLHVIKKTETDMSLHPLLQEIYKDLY
Method in brief: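 3T3-L1 cells differentiated for 11 days (IBMX/dexamethasone/insulin induction, then insulin, then maintenance medium) with 25 μM compound or 10 μM rosiglitazone from day 0. Cells formalin-fixed and stained with 0.6% Oil Red O. Lipid quantified spectrophotometrically after dye extraction.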

[9] = Metabolic stability in C57BL/6 mouse liver microsomes assessed as half life; assay type: ADME, Microsome; details: time 2 min
[10] = molecular target: T6, Peroxisome proliferator-activated receptor delta (Homo sapiens) (UniProt Q03181); assay: Stabilization of human PPARdelta LBD assessed as change in melting temperature at 50 uM by thermal shift assay
T6 sequence (whole entry): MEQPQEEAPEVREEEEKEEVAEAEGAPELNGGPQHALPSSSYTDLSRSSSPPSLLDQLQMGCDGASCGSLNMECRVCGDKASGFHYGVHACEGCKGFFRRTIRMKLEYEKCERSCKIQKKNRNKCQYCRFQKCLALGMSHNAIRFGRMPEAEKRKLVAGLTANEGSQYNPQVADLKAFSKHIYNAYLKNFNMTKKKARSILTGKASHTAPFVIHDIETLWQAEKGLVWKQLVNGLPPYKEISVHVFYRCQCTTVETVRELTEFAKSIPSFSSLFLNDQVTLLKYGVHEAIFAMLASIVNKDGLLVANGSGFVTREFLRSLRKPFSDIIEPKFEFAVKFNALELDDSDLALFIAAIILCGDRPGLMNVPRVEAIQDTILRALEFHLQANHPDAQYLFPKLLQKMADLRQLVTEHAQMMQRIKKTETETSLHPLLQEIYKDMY

[11] = Metabolic stability in C57BL/6 mouse liver microsomes assessed as parent compound remaining incubated for 120 mins; assay type: ADME, Microsome; details: read-out: Stability
[12] = molecular target: T1, Peroxisome proliferator-activated receptor gamma (Homo sapiens); assay: Stabilization of human PPARgamma LBD assessed as change in melting temperature at 50 uM by thermal shift assay
[13] = test system: Danio rerio; assay: In vivo agonist activity at human GFP-tagged PPARalpha in transgenic zebrafish assessed as increase in GFP expression in brain at 8.9 uM measured after 14 hrs by microscopy
[14] = molecular target: T6, Peroxisome proliferator-activated receptor delta (Homo sapiens); assay: Stabilization of human PPARdelta LBD assessed as change in melting temperature at 50 uM by thermal shift assay; method in brief: as §2
[15] = molecular target: T1, Peroxisome proliferator-activated receptor gamma (Homo sapiens); details: dose 50.0 µM
[16] = test system: Danio rerio; assay: In vivo agonist activity at human GFP-tagged PPARgamma in transgenic zebrafish assessed as increase in GFP expression in tail bud at 0.1 uM measured after 14 hrs by microscopy

Row | Emax [1] | ΔTm [2] | Emax [3] | EC50 [4] | EC50 [5] | Activity [6] | Activity [7] | Activity [8] | half-life [9] | ΔTm [10] | remaining at 2 h [11] | ΔTm [12] | ΔTm [14] | ΔTm [15] | Structure (SMILES) | Activity [13] | Activity [16]
1 | 30% | 0.6 °C | 5% | 8.9 µM | 3.9 µM | Active | Active | Active | 5.58 h | 0.5 °C | 78% | 0.2 °C |  |  | CCCCCCCCCCCCCCCc1cccc(OC(C)(C)C(=O)OCC)c1 | Active | 
2 |  |  |  |  |  |  |  |  |  |  |  |  | 7.7 °C |  | O=C(O)COc1ccc(SCC=C(c2ccc(Br)cc2)c2ccc(Br)cc2)cc1Cl |  | 
3 |  |  |  |  |  |  |  |  |  |  |  | 5 °C |  | 5 °C | CN(CCOc1ccc(CC2SC(=O)NC2=O)cc1)c1ccccn1 (configuration not stated) |  | Active
